# Measured values published in ChEMBL document CHEMBL4513216, “Probing the Open Global Health Chemical Diversity Library for Multistage-Active Starting Points for Next-Generation Antimalarials” (ACS Infect Dis, 2020).
# Assay: Toxicity liver stage against HepG2, at 10uM
# Format: cell-based
# Parameters: test concentration 10 uM, cell line HepG2-A16-CD81EGFP
# Details: human, HepG2-A16-CD81EGFP cells; read-out: INHIBITION
# Method in brief: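 Uninfected HepG2-A16-CD81EGFP cells, 3 × 10^3 per well, 1536-well, plated on prespotted compound at 10 μM final, parasite-free screening media added to match infected plates; puromycin 10 μM positive, DMSO 0.5% negative; run in parallel with 48 h PbLuc assay at 37 °C, 5% CO2; viability by CellTiter-Glo luminescence, normalized to controls.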
row,SMILES,cytotoxicity at 10 µM
1,O=C(CC1CCCC1)NCCS(=O)(=O)N1CCN(c2ccccc2)CC1,-4.07%
2,CN(c1cccnn1)C1CCN(C(=O)c2n[nH]c3c2CCC3)CC1,6.96%
3,O=C(N[C@@H]1CNCCC[C@H]1O)c1ccc(OCCN2CCOCC2)cc1,3.11%
4,Cn1cncc1-c1nnc([C@H]2CCN(CC3CCCCC3)C2)o1,-4.65%
5,CC[C@H]1CN(C(=O)C2CC2)CC[C@H]1CC(=O)NCCN1CCOCC1,-7.3%
6,Cc1ccc(Oc2ncccc2C(=O)N(C)CC2OCCO2)c(C)c1,3.54%
7,COc1ccc(C(=O)Nc2ccccc2C(C)C)c(OC)n1,3.66%
8,O=C(CC1CCCC1)N1CCN2C[C@@H](CO)[C@H](c3ccccc3)[C@H]2C1,-4.73%
9,COc1cccc(C(=O)NCC2CCN(C(=O)c3ccoc3)CC2)c1,15.9%
10,C[C@H]1C[C@H]2CN(C(=O)C3=CCCCC3)CC[C@H]2O1,4.76%
11,CN(C)C(=O)NCc1nnc2n1CCN(Cc1ccsc1)C2,8.31%
12,COCCN1CCC2(COCc3c(C)nc(N(C)C)nc32)C1 (stereo unspecified),-132%
13,CC(=O)N1[C@H](Cn2cncn2)C[C@@H]2CN(Cc3nccs3)CC[C@@H]21,10%
14,CCN1C(=O)C[C@@H]2[C@@H]1CCN2S(=O)(=O)Cc1ccc(C)cc1,-6.22%
15,CNC(=O)c1cc2c(nc1NCC1CC1)CCN(c1ncccn1)CC2,0.283%
16,Cc1cccc(CN2CC[C@@H]3[C@@H]2CCN3C(=O)c2cnoc2C)n1,-21.1%
17,CS(=O)(=O)NC[C@]12COC[C@H]1CN(C(=O)Cc1ccccc1F)C2,-2.57%
18,Cc1c(-c2cc(C(F)F)nc3sc(C(N)=O)c(N)c23)cnn1C,10.1%
19,COc1c(CC2CC(C(=O)O)=NO2)c(Br)c2c(c1OC)OCO2 (stereo unspecified),6.36%
20,CCC(=O)Nc1nnc(CCOc2ccccc2)s1,7.16%
21,OCc1n[nH]c(-c2ccc(F)cc2)n1,-4.64%
22,Cc1sc(C(=O)NC(C)C)cc1S(=O)(=O)N(C)C,-7.84%
23,Cc1cncnc1C1CCN(CC(N)=O)CC1,-6.84%

row,SMILES,cytotoxicity at 10 µM
1,CC(C)CC(=O)N1CCC(c2nnc3n2CCCCC3)CC1,-28%
2,Cc1ccnc(C2CCCN2C(=O)CN(C)C)n1 (stereo unspecified),-19.1%
3,Cc1cc2c(=O)n3c(nc2s1)CCN(C(=O)c1ccnn1C)CC3,-4.08%
4,CCc1nnc2n1CCN(C(=O)C1CCC(n3cccc3)CC1)C2 (stereo unspecified),-1.5%
5,COc1ccccc1N1CCN(C(=O)c2ccoc2)CC1,11.5%
6,Cc1cc(F)ccc1N1CCCC(NS(=O)(=O)CCCF)C1=O (stereo unspecified),-3.14%
7,O=C(c1cnc(-c2ccccc2)nc1)N1CCOC2(CCCC2)C1,-1.39%
8,Cc1noc(C)c1NC(=O)Cn1cc(Br)ccc1=O,8.99%
9,CN(CC(=O)NCc1cc2ccccc2o1)S(C)(=O)=O,4.59%
10,CCN(Cc1ccc(C#N)cc1F)C(=O)C(C)(C)C,5.73%
11,Cc1cc(NCc2cn(C)nc2-c2cccnc2)n(C)n1,12%
12,Cc1c(NC(=O)NC(C)CCO)cccc1OC1CCCC1 (stereo unspecified),-7.18%
13,NC(=O)c1cn[nH]c1NC(=O)c1ccc2c(c1)OCO2,1.03%
14,O=C(COC1CCCC1)NCc1ccc(O)c(F)c1,-2.43%
15,NC(=O)C1CCN(CCCc2ccc(C(F)(F)F)cc2)CC1,-0.85%
16,Cn1nc2c(cc1=O)CN(CCCOc1ccc(C#N)cc1)CC2,22.9%
17,Cc1noc(NCc2ccc(F)cc2F)n1,-4.49%
18,CCN(CC)c1ccc(CNC(=O)c2ccccn2)cn1,10.8%
19,CC(Cc1c(F)cccc1F)NC(=O)CN(CC(N)=O)C(C)C (stereo unspecified),-10.5%
20,O=C(c1cnc(NCC2CCCO2)c(Cl)c1)N1CCOCC1 (stereo unspecified),0.0875%
21,c1nc(N2CCCC(Cn3cncn3)C2)c2ccsc2n1 (stereo unspecified),5.68%
22,Cc1ccc(OCCNc2cccc(C(=O)N3CCOCC3)c2)cc1,4.14%
23,COC(=O)[C@H](C)NC(=O)Cc1c(C)nc2c(c1C)c(=O)[nH]n2C,10.7%

row,SMILES,cytotoxicity at 10 µM
1,CN(CC(N)=O)S(=O)(=O)c1ccc(F)cc1F,4.26%
2,CCn1cnnc1C1CCN(C(=O)c2cnn(C(C)(C)C)c2)CC1,4.78%
3,CCOC(C)c1nc(Cn2cc(C(=O)NC)ccc2=O)cs1 (stereo unspecified),-0.315%
4,CC(C)(O)CSCCNC(=O)c1ccc(F)cc1Cl,-10.9%
5,Clc1cncc(NCc2cccc(COC3CCOCC3)c2)n1,14.6%
6,CN(Cc1nnc(C2CC2)o1)C(c1ccc(F)cc1)c1cccnc1 (stereo unspecified),-4.06%
7,Cc1ccccc1C(C)(C)CNC(=O)CCSc1nnnn1C,6.51%
8,Cc1nc(O)ccc1C(=O)NCc1ncoc1C,5.68%
9,Cc1[nH]ccc1C(=O)NCc1ncoc1C,-2.45%
10,CS(=O)(=O)N1CCN(c2cc(N3CCCC3CO)ncn2)CC1 (stereo unspecified),3.51%
11,CC(c1ccc(-n2cncn2)cc1)N(C)Cc1ccccn1 (stereo unspecified),8.86%
12,Cc1cccc(N2CCN(C(=O)CCc3ccsc3)C(C)C2)n1 (stereo unspecified),18.4%
13,CC(C)(C)C(O)CN1CCN(CC(=O)NC(C2CC2)C2CC2)CC1 (stereo unspecified),3.51%
14,CN(C(=O)c1cccnc1OCC(F)F)c1ccc2c(c1)CCO2,3.47%
15,CCOc1ccnc(N2CCN(C(=O)CCc3ccncc3)CC2)n1,-0.662%
16,CCc1nc(CCNC(=O)NC2CC2)sc1C,-14.4%
17,c1coc(-c2noc(CN3CCC(c4ccn[nH]4)CC3)n2)c1,-8.19%
18,COc1ccnc(N2CCN(C(=O)c3csc(C4CC4)n3)CC2)n1,4.85%
19,COc1ccc(F)cc1C(C)NC(=O)c1nnc(C)s1 (stereo unspecified),-0.213%
20,CN(C)S(=O)(=O)N1CCN(c2nccc(C(F)(F)F)n2)CC1,-7.04%
21,Cc1cc(C)n(CCCNC(=O)C(C)NC(=O)c2ccccc2Cl)n1 (stereo unspecified),-0.136%
22,O=C(c1ccc[nH]1)N1CCCn2c(nnc2Cn2cccn2)C1,8.06%
23,COCC1CN(C(=O)c2ccco2)Cc2nccn2C1 (stereo unspecified),-107%

row,SMILES,cytotoxicity at 10 µM
1,CCOC[C@@H]1CC[C@H]2[C@H](CCN2S(=O)(=O)c2ccc(F)cc2)O1,1.39%
2,CN1C(=O)CC(c2cnn(C)c2)C12CCN(C(=O)C1CC=CC1)CC2 (stereo unspecified),5.84%
3,CC(C)NC(=O)N1CC(=O)c2sc(NC3CCCCC3)nc2C1,-7.91%
4,COc1cccc(CN(C)C(C)c2ccon2)c1OCCn1ccnc1 (stereo unspecified),-5.17%
5,O=C(c1csc2nc(-c3ccc(Cl)cc3)cn12)N1CCCC(CO)C1 (stereo unspecified),2.2%
6,CCc1nc(C)c([C@H]2CN(C)C[C@@H]2C(=O)NCc2ccccn2)[nH]1,2.77%
7,COc1ccc(C2(C(=O)N3C[C@@H](C(=O)O)[C@H](C(C)C)C3)CC2)cc1,-8.36%
8,COc1ccc(-c2ccc(C(=O)N3CCC[C@@H]3CO)o2)cc1,7.44%
9,OCC(O)CN1CCc2onc(-c3ccc(C(F)(F)F)cc3)c2C1 (stereo unspecified),-3.24%
10,Cc1nonc1C1CCCN1C(=O)c1cn2ccsc2n1 (stereo unspecified),9.59%
11,COCCc1nc(CN2CC(C)(c3ccccc3)CCC2=O)no1 (stereo unspecified),-3.07%
12,N#Cc1cccnc1N1CCCC(CO)(Cc2ccccc2F)C1 (stereo unspecified),4.01%
13,CN1CCN(C(=O)c2cccc(S(=O)(=O)NCC3(C)COC3)c2)CC1,-14.1%
14,Cc1cc(CNC(=O)c2cn(CCC3CCCCN3)nn2)on1 (stereo unspecified),-7.19%
15,CCn1cnnc1CN(C)c1nccc(C2CCCC2)n1,0.998%
16,O=C(NCc1cnn2ccccc12)NC1CCCC1,-2.91%
17,Cc1nn(C2CCCCC2)c2nc(C(C)(C)CN3CCOCC3)[nH]c12,-3.64%
18,O=C(CSc1ccncc1)N1CCC2(CC1)c1ccccc1CC2O (stereo unspecified),-2.36%
19,Cc1cccc(N2CCC3(CCCN3Cc3c(C)nn(C)c3C)CC2)n1,-8.35%
20,O=C(O)c1cccc(C2CCCN(S(=O)(=O)N3CCOCC3)C2)c1 (stereo unspecified),9.45%
21,CCCn1nc(C)c(CNC(=O)C2COc3c(cccc3OC)C2)c1C (stereo unspecified),-11.8%
22,COc1nc(C)c(C(=O)N(C)Cc2nc(-c3ccccn3)no2)s1,-8.44%
23,Cc1cc(C[C@@H]2COC[C@@H]2NC(=O)CN2CCCN(C)CC2)on1,-15%

row,SMILES,cytotoxicity at 10 µM
1,O=C(c1ccccc1-c1ccccc1)N1CCOC2(CNCCOC2)C1 (stereo unspecified),-16.2%
2,O=C(CSCC1CC1)N1CCCC(c2nccn2Cc2ccncc2)C1 (stereo unspecified),-13.3%
3,Cc1ccc(C2CCCN2S(=O)(=O)N(C)CCc2ccccn2)o1 (stereo unspecified),-5.31%
4,Cc1cc(C)n(CCC(=O)N2CCC(Nc3cccnn3)CC2)n1,-6.36%
5,O=C(NCCCn1cncn1)N1CCC(N2CCCCC2)CC1,-7.01%
6,O=C(CSc1ccc(F)cc1F)NS(=O)(=O)c1ccc2c(c1)OCCO2,-10.7%
7,Cc1cc(NC(=O)NCC(C)N2CCOCC2)n(C)n1 (stereo unspecified),-18.3%
8,O=C(c1ccn(-c2ccc(F)cc2)n1)N1CCCC(n2ccnc2)C1 (stereo unspecified),-16.3%
9,Cc1ccc(OCCC(=O)N2CCC(c3nncn3C)CC2)c(C)c1,-6.27%
10,COCCOc1ccc(NC(=O)N2CCCC2c2cccs2)cn1 (stereo unspecified),-3.17%
11,COCC(c1cccc(C(F)(F)F)c1)N(C)C(=O)c1cc(C)n[nH]1 (stereo unspecified),-14.1%
12,CN1CC2(CCN(Cc3cccnc3)CC2)c2cccc(F)c21,10.7%
13,COCCC(=O)N1CCn2cc(CN3CCN(C)CC3)nc2C1,-3.13%
14,CC(C)OCCCN(Cc1ccncc1)Cc1cc(F)ccc1F,-29.2%
15,CNC1CCCN(Cc2noc(C3CC3)n2)C1 (stereo unspecified),0.95%
16,OC(CN1CCN(Cc2cccc(F)c2)CC1)C1CC1 (stereo unspecified),-2.45%
17,Fc1cnc(N2CCCn3c(CN4CCOCC4)nnc3C2)nc1,-138%
18,COCCN1C[C@@H]2CCCO[C@@H]2[C@H](NC(=O)c2cnccn2)C1,0.766%
19,O=C(c1ccccn1)N1C[C@H]2CC[C@@H](C1)N(C(=O)CCc1ccsc1)C2,-12.7%
